Entries after “also recorded” stand apart in the source; their conditions may differ.
Legend:
[1] = tested on: human prostate cancer PC-3, LNCaP and DU-145 cells; assay: MTT staining cytotoxicity in prostate cancer cell lines; type: cell-based; conditions: concentrations of 5-30 μM; 24, 48, 72 hrs
DU-145 cells = assay: MTT staining cytotoxicity, DU-145; type: cell-based, human
Method in brief: (§1)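 Cells were seeded at 5 × 10⁴ cells/ml (DU-145 in EMEM, LNCaP in RPMI, 10% FBS) and allowed to attach for 24 h. Free test compound was given at 1.56–50 μM, with DMSO and empty liposome controls, for 24, 48 or 72 h. MTT (0.25 mg/ml final) was added for 2 h at 37°C, formazan dissolved in DMSO, and absorbance read at 590 nm. IC50 came from the concentration-effect curve. Triplicates, n = 3.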

LNCaP cells = assay: MTT staining cytotoxicity, LNCaP; type: cell-based, human; conditions: read-out: IC50 (MTT)
Method in brief: as §1

MCF-7 = assay: MTT staining cytotoxicity, MCF-7; type: cell-based, human; conditions: read-out: IC50 (MTT)
MDA-231 = assay: MTT staining cytotoxicity, MDA-231; type: cell-based, human; conditions: read-out: IC50 (MTT)
PC-3 cells = assay: Annexin V and PI staining by flow cytometry; type: cell-based, human; conditions: PC-3, 48 hr; free IPA-3 20-30 μM
Method in brief: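 PC-3 cells (F12K, 10% FBS, 37°C, 5% CO₂) were grown 24 h, then exposed to free test compound, liposomal test compound or empty liposomes. After treatment they were PBS-washed twice and stained for 10 min with annexin V-FITC and PI in HEPES binding buffer (140 mM NaCl, 1.8 mM CaCl2, pH 7.4). Cells were washed three times, scraped off, and 10,000 events counted by flow cytometry. Mean ± SEM of percent stained cells.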

[2] = tested on: PC-3 cell tumor xenografts; assay: In vivo prostate tumor xenograft growth; parameters: species or system athymic nude mice; conditions: 5 mg/kg i.p., 2 days/week from day 7 to day 25
Method in brief: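 Male athymic nude mice, 6-8 weeks old (n = 5-6), received 3 million PC-3 cells in sterile saline SC. From day 7, dosing was i.p. twice weekly: free or sterically stabilized liposomal test compound at 5 mg/kg, with DMSO or empty liposome controls. Calipers were used on days 7, 14, 21 and 25, with volume = ½[length × width²]. Tumors were excised and weighed on day 25.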

[3] = Body weight of tumor bearing mice; type: in vivo, athymic nude mice; conditions: 5 mg/kg i.p., 2 days/week, after 25 days
Method in brief: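 Athymic nude mice carried SC PC-3 xenografts and were dosed i.p. twice weekly from day 7. Groups were free or liposomal test compound at 5 mg/kg, DMSO, or empty liposomes. Body weight was recorded on day 25 after implantation, which was day 18 of treatment. Mean ± SEM.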

[4] = tested on: PC-3 cell tumor xenografts; assay: TUNEL assay of apoptosis in tumor xenograft sections; type: in vivo, athymic nude mice; conditions: 5 mg/kg i.p., 2 days/week, day 25
Method in brief: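 PC-3 xenografts were collected on day 25, after 18 days of i.p. dosing twice weekly at 5 mg/kg, with DMSO and empty liposome controls. Frozen sections were fixed in 2% paraformaldehyde (4°C, 30 min) and permeabilized in ethanol:acetic acid 2:1. They were labeled with fluorescein-12-dUTP by terminal deoxynucleotidyl transferase and counterstained with DAPI. TUNEL-positive cells were counted by fluorescence microscopy (n = 4).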

prostate tumor xenograft = conditions: daily administration ref 8; cited from earlier work
[5] = free form, rapid metabolism ref 10; cited from earlier work

Q: With `Oc1ccc2ccccc2c1SSc1c(O)ccc2ccccc12` [IPA-3] as the compound, how does the “effect on MTT staining” value [1] read?
A: The value was “concentration- and time-dependent decreases in MTT staining”.

Q: And the “susceptibility to toxicity (MTT staining)” value (DU-145 cells; DU-145 compared to PC-3 and LNCaP cells)?
A: Its value is “less susceptible”.

Q: And the IC50 (DU-145 cells; read-out: IC50 (MTT), DU-145)?
A: The IC50 was about 32 µM.

Q: And the IC50 (LNCaP cells)?
A: The IC50 was 10 µM.

Q: And the IC50 (MCF-7)?
A: The IC50 was 25 µM.

Q: And the IC50 (MDA-231)?
A: Its IC50 is 8 µM.

Q: And the “percent cells staining positive for annexin V alone” value (PC-3 cells)?
A: Its value is “significantly increased”.

Q: What about the “percent cells staining positive for both annexin V and PI” value (PC-3 cells) of the same compound?
A: The value was “significantly increased”.

Q: What about the “PC-3 cell tumor xenograft growth” value [2] of the same compound?
A: Its value is “ineffective; also recorded: did not have a significant effect”.

Q: And the “effect on body weight of mice” value [3]?
A: Its value is “no significant effect”.

Q: And the “number of apoptotic (TUNEL positive) cells per field compared to control groups” value [4]?
A: Its value is “significant increases”.

Q: And the “prostate tumor xenograft growth” value (prostate tumor xenograft)?
A: Its value is “reduced”.

Q: What about the half-life in vivo [5] of the same compound?
A: The half-life in vivo was “very short”.
